Measurements published in ChEMBL document CHEMBL1138808, “Synthesis and anticancer activity of simplified indenoisoquinoline topoisomerase I inhibitors lacking substituents on the aromatic rings” (2004).
Activity calls are given as the source filed them. The rule behind the calls is not given here.

Key:
DU-145 = experiment: Growth inhibitory activity against human prostate DU-145 cell line; type: functional
In short: (§1)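 Growth inhibition in human cancer cell culture. GI50 is the concentration giving 50% growth inhibition. Compounds were tested at concentrations up to […].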

OVCAR-3 = experiment: Growth inhibitory activity against human ovarian OVCAR-3 cell line; type: functional; in short: as §1
HOP-62 = experiment: Growth inhibitory activity against human lung HOP-62 cell line; type: functional; in short: as §1
[1] = system: Panel (Carcinoma cell lines); experiment: Mean graph mid point for growth inhibition of human cancer cell lines; type: functional; set-up: unit not given here
In short: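 Mean graph midpoint of growth inhibition, taken across all human cancer cell lines successfully tested. Compounds were tested at concentrations up to […], and GI50 is the concentration giving 50% growth inhibition.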

SN12C = experiment: Growth inhibitory activity against human renal SN12C cell line; type: functional; in short: as §1
[2] = biological target: T1, DNA topoisomerase 1 (Homo sapiens) (UniProt P11387); experiment: Induction of topoisomerase I mediated DNA cleavage; Activity similar to parent compound 1
T1 sequence (whole entry): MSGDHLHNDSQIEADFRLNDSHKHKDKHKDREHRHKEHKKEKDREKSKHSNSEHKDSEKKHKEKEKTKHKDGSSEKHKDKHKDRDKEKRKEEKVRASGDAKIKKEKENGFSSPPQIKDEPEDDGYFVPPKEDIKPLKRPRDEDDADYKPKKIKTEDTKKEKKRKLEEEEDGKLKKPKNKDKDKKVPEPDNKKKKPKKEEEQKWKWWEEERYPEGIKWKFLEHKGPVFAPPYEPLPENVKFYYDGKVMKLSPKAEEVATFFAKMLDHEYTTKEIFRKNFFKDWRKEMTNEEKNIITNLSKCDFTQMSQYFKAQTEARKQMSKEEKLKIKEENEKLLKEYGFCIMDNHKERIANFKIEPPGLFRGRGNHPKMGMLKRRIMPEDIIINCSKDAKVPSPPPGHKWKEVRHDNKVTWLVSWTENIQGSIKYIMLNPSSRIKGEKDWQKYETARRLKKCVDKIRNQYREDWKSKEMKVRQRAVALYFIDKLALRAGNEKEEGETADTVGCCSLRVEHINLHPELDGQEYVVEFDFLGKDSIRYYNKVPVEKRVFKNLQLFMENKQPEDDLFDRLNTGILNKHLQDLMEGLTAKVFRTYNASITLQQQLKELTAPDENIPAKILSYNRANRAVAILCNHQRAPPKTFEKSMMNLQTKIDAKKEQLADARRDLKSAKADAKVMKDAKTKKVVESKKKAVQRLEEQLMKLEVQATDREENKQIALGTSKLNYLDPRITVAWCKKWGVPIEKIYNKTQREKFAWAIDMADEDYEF

HCT-116 = experiment: Growth inhibitory activity against human colon HCT116 cell line; type: functional; in short: as §1
MDA-MB-435 = experiment: Growth inhibitory activity against human breast MDA-MB-435 cell line; type: functional; in short: as §1
UACC-62 = experiment: Growth inhibitory activity against human melanoma UACC-62 cell line; type: functional; in short: as §1
[3] = Growth inhibitory activity against human CNSSF-539 cell line; type: functional; in short: as §1
[4] = biological target: T1, DNA topoisomerase 1 (Homo sapiens); experiment: Induction of topoisomerase I mediated DNA cleavage; Greater activity than parent compound 1
[5] = biological target: T1, DNA topoisomerase 1 (Homo sapiens); experiment: Induction of topoisomerase I mediated DNA cleavage; weak activity
[6] = biological target: T1, DNA topoisomerase 1 (Homo sapiens); experiment: Induction of topoisomerase I mediated DNA cleavage; greater activity than parent compound 1
[7] = biological target: T1, DNA topoisomerase 1 (Homo sapiens); experiment: Induction of topoisomerase I mediated DNA cleavage; Activity similar to 1 uM camptothecin; weak activity
[8] = biological target: T1, DNA topoisomerase 1 (Homo sapiens); experiment: Induction of topoisomerase I mediated DNA cleavage; Activity similar to 1 uM camptothecin

Compound | GI50 (DU-145) | GI50 (OVCAR-3) | GI50 (HOP-62) | Mean graph mid point [1] | GI50 (SN12C) | DNA cleavage [2] | GI50 (HCT-116) | GI50 (MDA-MB-435) | GI50 (UACC-62) | GI50 [3] | DNA cleavage [4] | DNA cleavage [5] | DNA cleavage [6] | DNA cleavage [7] | DNA cleavage [8]
CCCn1c2c(c3ccccc3c1=O)C(=O)c1cc3c(cc1-2)OCO3 | > 100000 nM | 20900 nM | > 100000 nM | 66.1 | > 100000 nM | Activity similar to parent compound 1 | 30200 nM | > 100000 nM | > 100000 nM | > 100000 nM |  |  |  |  | 
COc1cc2c3c(n(CCCNCCO)c(=O)c2cc1OC)-c1cc2c(cc1C3=O)OCO2.Cl | > 10 nM | 350 nM |  | 0.11 | > 10 nM |  |  |  |  | 40 nM | Greater activity than compound 1 |  |  |  | 
O=C1c2ccccc2-c2c1c1ccccc1c(=O)n2CCCO |  |  |  |  |  | Activity similar to parent compound 1 |  |  |  | 52500 nM |  |  |  |  | 
O=C1c2ccccc2-c2c1c1ccccc1c(=O)n2CCNCCO | 1280 nM | 3850 nM | 1620 nM | 1.9 | 950 nM |  | 1120 nM | 2560 nM | 1420 nM | 1650 nM |  | Weak activity |  |  | 
N=C(N)NCCCn1c2c(c3ccccc3c1=O)C(=O)c1ccccc1-2.O=C(O)C(F)(F)F | 7590 nM | 18200 nM | 690 nM | 9.77 | 230 nM |  | 22400 nM | 25700 nM | 11000 nM | 370 nM | Greater activity than compound 1 |  |  |  | 
O=C1c2ccccc2-c2c1c1ccccc1c(=O)n2CCO |  |  |  |  |  | Activity similar to parent compound 1 |  |  |  | 12200 nM |  |  |  |  | 
O=C1c2cc3c(cc2-c2c1c1ccccc1c(=O)n2CCCBr)OCO3 | 7590 nM | 18200 nM |  | 9.77 | 230 nM |  | 22400 nM | 25700 nM |  | 370 nM |  | Weak activity |  |  | 
Cl.NCCCCn1c2c(c3ccccc3c1=O)C(=O)c1ccccc1-2 | 10 nM | 520 nM | 80 nM | 0.16 | 40 nM |  | 100 nM | 840 nM | 50 nM | 100 nM |  |  | greater activity than compound 1 |  | 
Cl.Cl.O=C1c2ccccc2-c2c1c1ccccc1c(=O)n2CCCNCCCn1ccnc1 | 410 nM | 1780 nM | 410 nM | 1 | 2000 nM | Activity similar to parent compound 1 | 1580 nM | 1450 nM | 6920 nM | 1070 nM |  |  |  |  | 
COc1cc2c3c(n(CCCN(C)C)c(=O)c2cc1OC)-c1cc2c(cc1C3=O)OCO2 | 140 nM | 1400 nM | 18 nM | 0.35 | 900 nM |  | 120 nM | 650 nM | 540 nM | 190 nM | Greater activity than compound 1 |  |  |  | 
CCn1c2c(c3ccccc3c1=O)C(=O)c1cc3c(cc1-2)OCO3 | > 100000 nM | 89100 nM | 36300 nM | 51.3 | > 100000 nM |  | 95500 nM | > 100000 nM | 20000 nM | 40700 nM |  |  | greater activity than compound 1 |  | 
CC[C@@]1(O)C(=O)OCc2c1cc1n(c2=O)Cc2cc3ccccc3nc2-1 [CAMPTOTHECIN] |  |  |  | 0.04 |  |  |  |  |  | 10 nM | Active |  |  |  | 
O=C1c2ccccc2-c2c1c1ccccc1c(=O)n2CCN1CCOCC1 | > 100000 nM | 81300 nM | > 100000 nM | 67.6 | 93300 nM |  | 36300 nM | > 100000 nM | 29500 nM | 85100 nM | Greater activity than compound 1 |  |  |  | 
O=C1c2ccccc2-c2c1c1ccccc1c(=O)n2CCCl |  |  |  |  |  |  |  |  |  | 2240 nM |  |  |  | +/- | 
COc1cc2c3c(n(C)c(=O)c2cc1OC)-c1cc2c(cc1C3=O)OCO2 | 37000 nM |  | 1300 nM | 20 | 68000 nM | Activity similar to parent compound 1 | 35000 nM | 96000 nM | 4200 nM | 41000 nM |  |  |  |  | 
CN(C)CCCn1c2c(c3ccccc3c1=O)C(=O)c1ccccc1-2 | 1320 nM | 1700 nM | 1740 nM | 1.86 | 910 nM |  | 580 nM | 2820 nM | 510 nM |  |  |  | greater activity than compound 1 |  | 
CCn1c2c(c3cc(OC)c(OC)cc3c1=O)C(=O)c1cc3c(cc1-2)OCO3 | 2300 nM | 3000 nM | 2200 nM | 2.4 | 3600 nM |  | 2600 nM | 2600 nM | 2100 nM | 2000 nM |  |  |  | +/- | 
COc1cc2c(cc1OC)-c1c(c3ccccc3c(=O)n1CCCN)C2=O.Cl |  |  |  | 0.62 |  | Activity similar to parent compound 1 |  |  |  | 2930 nM |  |  |  |  | 
O=C1c2ccccc2-c2c1c1ccccc1c(=O)n2CCN1CCNCC1 | 3090 nM | 1120 nM | 1910 nM | 1.86 | 2190 nM |  | 580 nM | 1950 nM | 1380 nM | 1990 nM |  | Weak activity |  |  | 
COc1cc2c3c(n(CCCN)c(=O)c2cc1OC)-c1cc2c(cc1C3=O)OCO2.Cl |  |  |  | 0.16 |  |  |  |  |  | 260 nM |  |  | greater activity than compound 1 |  | 
COc1cc2c3c(n(CCN)c(=O)c2cc1OC)-c1cc2c(cc1C3=O)OCO2.Cl | 400 nM | 860 nM | 580 nM | 0.34 | 360 nM |  | 68 nM | 1040 nM | 140 nM | 1300 nM | Greater activity than compound 1 |  |  |  | 
Cl.NCCn1c2c(c3ccccc3c1=O)C(=O)c1ccccc1-2 | 760 nM | 710 nM | 620 nM | 0.53 | 490 nM |  | 270 nM | 920 nM | 920 nM | 210 nM |  |  | greater activity than compound 1 |  | 
O=C1c2ccccc2-c2c1c1ccccc1c(=O)n2CCCn1ccnc1 |  |  |  | 1.86 |  |  |  |  |  | 2340 nM |  |  |  |  | Activity similar to 1 uM camptothecin
Cl.NCCCn1c2c(c3ccccc3c1=O)C(=O)c1cc3c(cc1-2)OCO3 | 60 nM | 1450 nM | 280 nM | 0.25 | 190 nM |  | 680 nM | 1820 nM | 180 nM | 430 nM |  | Weak activity |  |  | 
Cl.NCCCn1c2c(c3ccccc3c1=O)C(=O)c1ccccc1-2 | 220 nM | 1380 nM | 200 nM | 0.32 | 160 nM |  | 180 nM | 780 nM | 260 nM | 250 nM |  |  | greater activity than compound 1 |  | 
